Article PMC9075125 (RSC Advances, 2019)

What was measured:
Assay in all cases: Cell proliferation assay
Type in all cases: cell-based
[1] = test system: human breast cancer cell line MCF-7; conditions: MCF7, 48 h, read-out: IC50, antiproliferation, Human breast cancer (MCF-7)
Procedure, shortened: (§1)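 Log-phase adherent cells were seeded at 5 × 10^4 cells per mL and allowed 24 h before test compound was added at a range of concentrations for 48 h. MTT (5 mg mL−1 stock) was added for a further 4 h. Medium was removed, formazan dissolved in DMSO, and the plate read on a microplate reader. IC50 was calculated from dose–response curves of three independent assays.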

[2] = test system: non-small cell lung cancer cell line NCI-H460; conditions: Homo sapiens, NCI-H460, 48 h, read-out: IC50, antiproliferation, Non-small cell lung cancer (H460)
Procedure, shortened: as §1

[3] = test system: human colon cancer cell line HT-29; conditions: HT-29, 48 h, read-out: IC50, antiproliferation, Human colon cancer (HT-29)
Procedure, shortened: as §1

Q: `CC[C@@]1(O)C(=O)OCc2c1cc1n(c2=O)Cc2cc3ccccc3nc2-1` [CPT, camptothecin] was tested. Which IC50 [1] did it give?
A: 0.37 ± 0.05 µM

Q: And the IC50 [2]?
A: 0.04 ± 0.002 µM

Q: And the IC50 [3]?
A: 0.04 ± 0.02 µM
